In ChEMBL document CHEMBL2396594, “Designing allosteric regulators of thrombin. Exosite 2 features multiple subsites that can be targeted by sulfated small molecules for inducing inhibition” (J Med Chem, 2013):

Assays:
Homo sapiens [1] = species: Homo sapiens; test: Uncompetitive inhibition of human plasma alpha-thrombin using spectrozyme TH as substrate assessed as decrease in enzyme Vmax at 9.9 uM after 2 hrs at 37 degC by Michaelis-Menten equation analysis relative to control; format: cell-free
Method in brief: (§1)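 5 nM plasma α-thrombin with fixed inhibitor, preincubated overnight at 25 °C or 2 h at 37 °C in 20 mM Tris-HCl pH 7.4, 100 mM NaCl, 2.5 mM CaCl2, 0.1% PEG8000. Initial Spectrozyme TH (2−80 μM) hydrolysis rate read at 405 nm with under 10% substrate consumption. Michaelis−Menten fit gives KM and VMAX; error ±1 SE.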

Homo sapiens [2] = species: Homo sapiens; test: Selectivity ratio of IC50 for human plasma alpha-thrombin to IC50 for wild type recombinant human thrombin
Homo sapiens [3] = species: Homo sapiens; test: (§2) Binding affinity to human plasma alpha-thrombin exosite-2 using spectrozyme TH as substrate after overnight incubation at 25 degC by spectrophotometric analysis in presence of 6.5 uM gamma'-fibrinogen peptide; format: cell-free
[4] = as §2; format: cell-free
[5] = Inhibition of recombinant human thrombin R173A mutant expressed in BHK cells using S2238 as substrate after overnight incubation at 25 degC
Method in brief: (§3)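 BHK-expressed, HPC4 immunoaffinity-purified thrombins, activated from prothrombin form. Active-site concentration from amidolysis and antithrombin titration. Enzyme (1.5−7.5 nM final) incubated overnight at 25 °C with inhibitor in Tris pH 7.4 buffer in coated cuvettes. Residual activity from S2238 initial rate at A405, using at least 9−10 points. Logistic fit gives IC50. Ratio is mutant IC50 over wild-type IC50.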

Homo sapiens [6] = species: Homo sapiens; test: (§4) Binding affinity to human plasma alpha-thrombin exosite-2 using spectrozyme TH as substrate after overnight incubation at 25 degC by spectrophotometric analysis in presence of 1 uM heparin octasaccharide; format: cell-free
[7] = as §4; format: cell-free
Homo sapiens [8] = species: Homo sapiens; test: (§5) Binding affinity to human plasma alpha-thrombin exosite-2 using spectrozyme TH as substrate after overnight incubation at 25 degC by spectrophotometric analysis in presence of 0.65 uM gamma'-fibrinogen peptide; format: cell-free
[9] = as §5; format: cell-free
[10] = Inhibition of recombinant human thrombin K169A mutant expressed in BHK cells using S2238 as substrate after overnight incubation at 25 degC; method in brief: as §3
Homo sapiens [11] = species: Homo sapiens; test: Uncompetitive inhibition of human plasma alpha-thrombin using spectrozyme TH as substrate assessed as decrease in substrate Km at 9.9 uM after 2 hrs at 37 degC by Michaelis-Menten equation analysis relative to control; format: cell-free; method in brief: as §1
Homo sapiens [12] = species: Homo sapiens; test: (§6) Binding affinity to human plasma alpha-thrombin exosite-2 using spectrozyme TH as substrate after overnight incubation at 25 degC by spectrophotometric analysis in presence of 20 uM heparin octasaccharide; format: cell-free
[13] = as §6; format: cell-free
[14] = Inhibition of recombinant human thrombin R175A mutant expressed in BHK cells using S2238 as substrate after overnight incubation at 25 degC; method in brief: as §3
[15] = Inhibition of recombinant human thrombin R93A mutant expressed in BHK cells using S2238 as substrate after overnight incubation at 25 degC; method in brief: as §3
Prothrombin [16] = biological target: Prothrombin (Homo sapiens, UniProt P00734, R97A); test: Inhibition of recombinant human thrombin R97A mutant expressed in BHK cells using S2238 as substrate after overnight incubation at 25 degC; method in brief: as §3
Homo sapiens [17] = species: Homo sapiens; test: (§7) Binding affinity to human plasma alpha-thrombin exosite-2 using spectrozyme TH as substrate after overnight incubation at 25 degC by spectrophotometric analysis in presence of 2 uM gamma'-fibrinogen peptide; format: cell-free
[18] = as §7; format: cell-free
Homo sapiens [19] = species: Homo sapiens; test: (§8) Binding affinity to human plasma alpha-thrombin exosite-2 using spectrozyme TH as substrate after overnight incubation at 25 degC by spectrophotometric analysis in presence of 10 uM heparin octasaccharide; format: cell-free
[20] = as §8; format: cell-free
[21] = Inhibition of recombinant human thrombin R165A mutant expressed in BHK cells using S2238 as substrate after overnight incubation at 25 degC; method in brief: as §3
[22] = Inhibition of recombinant human thrombin K235A mutant expressed in BHK cells using S2238 as substrate after overnight incubation at 25 degC; method in brief: as §3
Homo sapiens [23] = species: Homo sapiens; test: Inhibition of human plasma alpha-thrombin assessed as spectrozyme TH hydrolysis at 1 to 900 uM preincubated for 10 mins by spectrophotometric analysis relative to control; format: cell-free
Method in brief: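 Human plasma α-thrombin (5 nM final) with inhibitor (1−900 μM final) in 20 mM Tris-HCl pH 7.4, 100 mM NaCl, 2.5 mM CaCl2, 0.1% PEG8000, PEG20000-coated cuvettes, 10 min. Spectrozyme TH then added (30 μM final). Initial rate from A405 increase. Residual activity fitted by logistic equation with floating Hill slope, Y0, YM to give IC50.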

Homo sapiens [24] = species: Homo sapiens; test: (§9) Binding affinity to human plasma alpha-thrombin exosite-2 using spectrozyme TH as substrate after overnight incubation at 25 degC by spectrophotometric analysis in presence of 25 uM unfractionated heparin; format: cell-free
[25] = as §9; format: cell-free
Homo sapiens [26] = species: Homo sapiens; test: (§10) Binding affinity to human plasma alpha-thrombin exosite-2 using spectrozyme TH as substrate after overnight incubation at 25 degC by spectrophotometric analysis in presence of 42.6 uM unfractionated heparin; format: cell-free
[27] = as §10; format: cell-free
Homo sapiens [28] = species: Homo sapiens; test: (§11) Binding affinity to human plasma alpha-thrombin exosite-1 using spectrozyme TH as substrate after overnight incubation at 25 degC by spectrophotometric analysis in presence of 5 nM hirugen peptide; format: cell-free
[29] = as §11; format: cell-free
Homo sapiens [30] = species: Homo sapiens; test: Uncompetitive inhibition of human plasma alpha-thrombin using spectrozyme TH as substrate assessed as decrease in enzyme Vmax at 3.6 uM after overnight incubation at 25 degC by Michaelis-Menten equation analysis relative to control; format: cell-free; method in brief: as §1
Homo sapiens [31] = species: Homo sapiens; test: (§12) Binding affinity to human plasma alpha-thrombin exosite-2 using spectrozyme TH as substrate after overnight incubation at 25 degC by spectrophotometric analysis in presence of 3 uM heparin octasaccharide; format: cell-free
[32] = as §12; format: cell-free
Homo sapiens [33] = species: Homo sapiens; test: Uncompetitive inhibition of human plasma alpha-thrombin using spectrozyme TH as substrate assessed as decrease in substrate Km at 3.6 uM after overnight incubation at 25 degC by Michaelis-Menten equation analysis relative to control; format: cell-free; method in brief: as §1
[34] = Inhibition of recombinant human thrombin R233A mutant expressed in BHK cells using S2238 as substrate after overnight incubation at 25 degC; method in brief: as §3
Homo sapiens [35] = species: Homo sapiens; test: (§13) Binding affinity to human plasma alpha-thrombin exosite-2 using spectrozyme TH as substrate after overnight incubation at 25 degC by spectrophotometric analysis in presence of 12.8 uM unfractionated heparin; format: cell-free
[36] = as §13; format: cell-free
Prothrombin [37] = biological target: Prothrombin (Homo sapiens, UniProt P00734); test: Inhibition of wild type recombinant human thrombin expressed in BHK cells using S2238 as substrate after overnight incubation at 25 degC; method in brief: as §3
Homo sapiens [38] = species: Homo sapiens; test: (§14) Binding affinity to human plasma alpha-thrombin exosite-2 using spectrozyme TH as substrate after overnight incubation at 25 degC by spectrophotometric analysis in presence of 0.2 uM gamma'-fibrinogen peptide; format: cell-free
[39] = as §14; format: cell-free

Question: With `CCOC(=O)c1c(C)oc2cc(OC)c(OCc3oc4cc(OC)c(OCc5oc6cc(OC)c(OS(=O)(=O)[O-])cc6c5C(=O)OCC)cc4c3C(=O)OCC)cc12.[Na+]` as the molecule, how does the fold change (FC) (Homo sapiens [1]) read?
Answer: 5.7

Question: And the Ratio IC50 (Homo sapiens [2])?
Answer: 2.5

Question: What about the pIC50(app) (Homo sapiens [3]) of the same molecule?
Answer: 5.88

Question: What about the IC50 [4] of the same molecule?
Answer: 1300 nM

Question: And the pIC50 [5]?
Answer: 6.59

Question: And the pIC50(app) (Homo sapiens [6])?
Answer: 5.87

Question: And the IC50 [7]?
Answer: 1300 nM

Question: And the pIC50(app) (Homo sapiens [8])?
Answer: 5.95

Question: And the IC50 [9]?
Answer: 1100 nM

Question: What about the IC50 [10] of the same molecule?
Answer: 330 nM

Question: And the pIC50 [10]?
Answer: 6.48

Question: What about the fold change (FC) (Homo sapiens [11]) of the same molecule?
Answer: 4.1

Question: And the pIC50(app) (Homo sapiens [12])?
Answer: 5.75

Question: And the IC50 [13]?
Answer: 1800 nM

Question: What about the IC50 [14] of the same molecule?
Answer: 430 nM

Question: And the pIC50 [14]?
Answer: 6.363

Question: And the IC50 [15]?
Answer: 190 nM

Question: And the pIC50 [15]?
Answer: 6.73

Question: What about the IC50 (Prothrombin [16]; read-out: IC50) of the same molecule?
Answer: 370 nM

Question: And the IC50 (Prothrombin [16]; read-out: pIC50 (converted))?
Answer: 363 nM

Question: And the pIC50(app) (Homo sapiens [17])?
Answer: 5.92

Question: And the IC50 [18]?
Answer: 1200 nM

Question: And the pIC50(app) (Homo sapiens [19])?
Answer: 5.78

Question: And the IC50 [20]?
Answer: 1600 nM

Question: What about the pIC50 [21] of the same molecule?
Answer: 6.59

Question: And the IC50 [22]?
Answer: 270 nM

Question: And the pIC50 [22]?
Answer: 6.57

Question: What about the Efficacy (Homo sapiens [23]) of the same molecule?
Answer: 80%

Question: What about the pIC50(app) (Homo sapiens [24]) of the same molecule?
Answer: 5.42

Question: What about the IC50 [25] of the same molecule?
Answer: 3800 nM

Question: And the pIC50(app) (Homo sapiens [26])?
Answer: 5.26

Question: And the IC50 [27]?
Answer: 5600 nM

Question: What about the pIC50(app) (Homo sapiens [28]) of the same molecule?
Answer: 6.1

Question: And the IC50 [29]?
Answer: 800 nM

Question: And the fold change (FC) (Homo sapiens [30])?
Answer: 4.3

Question: What about the pIC50(app) (Homo sapiens [31]) of the same molecule?
Answer: 5.87

Question: And the IC50 [32]?
Answer: 1400 nM

Question: And the fold change (FC) (Homo sapiens [33])?
Answer: 3.1

Question: What about the IC50 [34] of the same molecule?
Answer: 980 nM

Question: What about the pIC50 [34] of the same molecule?
Answer: 6.01

Question: What about the pIC50(app) (Homo sapiens [35]) of the same molecule?
Answer: 5.68

Question: What about the IC50 [36] of the same molecule?
Answer: 2100 nM

Question: And the IC50 (Prothrombin [37]; read-out: IC50)?
Answer: 260 nM

Question: And the IC50 (Prothrombin [37]; read-out: pIC50 (converted))?
Answer: 263 nM

Question: And the pIC50(app) (Homo sapiens [38])?
Answer: 5.94

Question: What about the IC50 [39] of the same molecule?
Answer: 1200 nM
